Assay outcomes as filed in PubChem BioAssay.
Runt-SMMHC FRET – blocks binding of human RUNX1 Runt domain to CBFb-SMMHC; Q01196+Q13951; Cerulean-Runt/Venus-CBFb-SMMHC FRET ratio 530/480, 1 h; inhibition, % at 20 µM; 220,000 tested, 0.74% active;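 active means mean inhibition across duplicate retests at 20 µM reaching about 50%, limit read from the data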;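 further: 0% = DMSO wells and 100% = wells with excess untagged CBFb-SMMHC; inhibitors lower the FRET ratio by blocking Runt binding to CBFb-SMMHC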
Target sequence (Q01196 whole entry, looked up, the tested form may be a part): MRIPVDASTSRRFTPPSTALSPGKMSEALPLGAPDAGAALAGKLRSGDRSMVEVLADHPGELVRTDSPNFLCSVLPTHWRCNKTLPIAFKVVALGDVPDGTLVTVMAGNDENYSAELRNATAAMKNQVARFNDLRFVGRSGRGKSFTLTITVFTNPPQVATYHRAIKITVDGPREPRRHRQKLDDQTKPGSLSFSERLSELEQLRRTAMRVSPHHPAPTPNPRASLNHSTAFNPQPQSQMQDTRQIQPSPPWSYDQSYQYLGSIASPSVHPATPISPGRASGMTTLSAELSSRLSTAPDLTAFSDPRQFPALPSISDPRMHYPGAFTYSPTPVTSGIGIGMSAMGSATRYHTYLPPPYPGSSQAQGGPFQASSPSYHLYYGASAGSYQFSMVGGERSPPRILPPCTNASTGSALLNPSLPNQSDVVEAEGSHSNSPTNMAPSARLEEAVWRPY
Target sequence (Q13951 whole entry, looked up, the tested form may be a part): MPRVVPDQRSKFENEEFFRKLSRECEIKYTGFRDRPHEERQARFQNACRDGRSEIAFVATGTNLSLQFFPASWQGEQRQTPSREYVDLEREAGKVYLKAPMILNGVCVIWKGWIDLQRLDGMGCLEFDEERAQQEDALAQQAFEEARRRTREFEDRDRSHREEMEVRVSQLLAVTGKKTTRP
Tb hexokinase – blocks Trypanosoma brucei hexokinase 1 activity; 220,000 tested, 0.11% active; recombinant TbHK1, G6PDH-coupled NADH A340; inhibition, % at 10 µM; AID 1430;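 active means inhibition of 50% or more in the single-dose primary screen; inactive means inhibition below 50%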
14-3-3 Bad inh – disrupts binding of bovine 14-3-3 zeta to phospho-Bad peptide; P63103; TR-FRET 14-3-3zeta/Dy647-pBad peptide displacement, 1 h; inhibition, % at 21.7 µM; 220,000 tested, 0.71% active; AID 781;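 active means inhibition above about 70%, limit read from the data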;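 further: 0% = full 14-3-3 plus peptide FRET controls and 100% = background without 14-3-3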
Hck Nef HTS – inhibitors of human Hck kinase activated by Nef; P08631; Recombinant Hck-YEEI plus Nef, Z-Lyte FRET kinase assay; inhibition, % at 20 µM; 220,000 tested, 0.68% active;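 active means Hck-Nef kinase inhibition above about 50%, limit read from the data; inactive means inhibition below that limit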;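 further: 0% = DMSO with Hck plus Nef and 100% = Hck alone without Nef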
Runt-CBFb FRET – Runt domain-CBFb interaction inhibition. Q01196+Q13951. Cerulean-Runt/Venus-CBFb FRET ratio 530/480, 1 h. inhibition, % at 20 µM. 220,000 tested, 0.46% active. AID 1496;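 active means inhibition over about 50% at 20 µM in the single-dose screen, limit read from the data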;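 further: 0% = DMSO wells and 100% = excess unlabeled CBFb competitor control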
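test system = Cerulean-Runt domain fusion protein, energy donor | probe or stimulus = Venus-CBFb binding partner, 100 nM | incubation = two 1 h room-temperature incubations shielded from light | detection = fluorescence energy transfer, 422 nm excitation, 530/480 nm emission | measure = loss of energy transfer signal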
RanGTP-Impb inh – inhibitors of RanGTP-importin-beta interaction, primary screen, biochemical, FRET, CFP-Ran, YFP-importin-beta, homogeneous; inhibition, % (concentration not given with the values); AID 2216; 300,000 tested, 1.1% active; cell-free CFP-Ran/YFP-importin-beta FRET ratio;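 active means more than half of the replicate wells show a fall in the fluorescence ratio signal beyond about 16%, limit read from the data, passing the limit was not always enough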;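 further: 0% = DMSO wells and 100% = Ran loaded with GDP instead of GTP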
An asterisk follows results filed as active; . = no result given; [ ] = another dose, or the depositor's remark. Only some compounds are listed: those with a hit (about 2.2% of all), similar ones and a draw of the others.

SMILES | Runt-SMMHC FRET | Tb hexokinase | 14-3-3 Bad inh | Hck Nef HTS | Runt-CBFb FRET | RanGTP-Impb inh
CCC(c1nnnn1CCc1ccccc1)N1CCN(C(=O)c2ccco2)CC1 (stereo not given) | 0.0 | -4.2 | 74.5* | 0.2 | -0.9 | 0.2
O=C(NCc1cccc(Cl)c1)c1ccc(CS(=O)Cc2ccc(Cl)cc2)o1 (stereo not given) | . | . | . | . | . | -2.9
O=c1cc(O)c2ccc(O)cc2o1 | -4.4 | -9.3 | 6.9 | 6.4 | -1.1 | -0.4
O=c1[nH][nH]c2cc(=O)n(-c3ccc(Cl)cc3)nc12 | -1.2 | -1.3 | 92.0* | 4.8 | -4.8 | -2.4
CCCCn1c(=NC(C)=O)c(C#N)cc2c(=O)n3cccc(C)c3nc21 | . | . | . | . | . | 85.0*
CCc1nc(N2CCN(C(=S)NCCCOC)CC2)c2c3c(sc2n1)CCCC3 | . | . | . | . | . | -1.7
CNCc1ccccc1Sc1cccc(O)c1 | 0.6 | -0.9 | 4.9 | 1.4 | -1.2 | 3.7
Cc1ccc(S(=O)(=O)Nc2ccc(O)c(Sc3ncn[nH]3)c2)cc1 | 5.6 | 1.8 | -10.6 | 18.0 | 7.8 | -3.5
O=C(Oc1cccc2c(=O)[nH]ccc12)c1ccccc1 | 2.6 | -10.4 | 78.1* | 0.1 | -1.8 | .
O=C(Nc1ccc2nc(-c3cccs3)[nH]c2c1)c1cccs1 | -0.9 | -41.9 | 0.9 | 10.9 | 1.5 | 3.7
CC(=O)Nc1ccc2cc3ccc(NC(C)=O)cc3nc2c1 | . | -14.4 | 6.0 | -31.0 | 15.3 | 37.2*
COc1cc(C(=O)Nc2ccccc2C(=O)Nc2ccccn2)cc(OC)c1OC | . | . | . | . | . | 5.3
COCCn1nnnc1C(C(C)C)N1CCC(Cc2ccccc2)CC1 (stereo not given) | 4.0 | -6.4 | 83.9* | 2.8 | -2.3 | -2.8
COc1ccc(/C=C2\SC(=S)N(CC(=O)OCC(=O)Nc3ccc([N+](=O)[O-])cc3OC)C2=O)cc1 | -55.0 | -15.9 | -16.0 | 24.4 | -28.6 | .
O=C(CCc1c[nH]c2ccccc12)NCCc1ccc(Cl)cc1 | . | . | . | . | . | 4.0
COc1cccc(C(=O)NC2CCCN(C3Cc4ccccc4C3)C2)c1OC (stereo not given) | . | . | . | . | . | 4.8
Cc1ccc(C(=O)/C=C/NCc2ccc(F)cc2)cc1 | -1.1 | -12.5 | -33.4 | 4.9 | 2.4 | 30.6*
O=C(Nc1ccc2nc(-c3ccco3)c(-c3ccco3)nc2c1)N1CCCCCC1 | -126.2 | 3.0 | 35.0 | 47.1 | -17.7 | 79.8*
N#Cc1c(C(F)(F)F)cc(=O)n2c1[nH]c1ccccc12 | . | . | . | . | . | 91.2*
CCCN(Cc1cc(=O)[nH]c2ccccc12)C(=O)CC | 3.5 | -8.3 | 76.0* | 2.4 | -0.3 | 3.5
Cc1ccc(-c2ccc(NC(=O)C3C4C=CC(C4)C3C(=O)O)cc2)o1 (stereo not given) | 5.0 | -0.4 | 1.8 | 2.3 | 8.0 | 30.4*
CCOc1ccc(Nc2ncnc3c2cnn3Cc2ccccc2)cc1 | -6.3 | -13.8 | 80.3* | -1.7 | -3.1 | 1.0
CCC(=O)NCCCNc1nc2c(C)cccc2cc1C#N | 33.5 | 0.3 | -20.2 | 44.3 | 9.1 | 41.2*
CCCc1ccc2oc(C(=O)N3CCNC(=O)C3CC(=O)OC)c(C)c2c1 (stereo not given) | . | . | . | . | . | -1.3
CCCCCn1c(=NC(=O)c2cccnc2)c(C#N)cc2c(=O)n3cccc(C)c3nc21 | . | . | . | . | . | 143.8*
SMILES | Runt-SMMHC FRET | Tb hexokinase | 14-3-3 Bad inh | Hck Nef HTS | Runt-CBFb FRET | RanGTP-Impb inh
Cc1cccc2cc(C#N)c(NCCNC(=O)NC3CCCCC3)nc12 | 75.1* | -0.7 | 8.8 | 8.9 | 54.9* | 2.6
C/C(=N\Nc1nc2c(s1)CCCC2)c1ccccc1 | 4.8 | -13.8 | 80.2*[fluorescence artefact?] | -4.5 | 23.0 | 4.0
Cc1ccc(C)c(NC(=S)N2CCC(NC(=O)c3ccc(F)cc3)CC2)c1 | . | . | . | . | . | 1.2
Cc1oc2cc(O)ccc2c(=O)c1Oc1ccccc1 | -3.0 | 0.4 | 1.6 | 5.4 | -2.1 | 6.6
COc1cc(C2C(C#N)=C(N)Oc3cc4c(cc32)OCO4)cc(OC)c1OC (stereo not given) | 5.2 | -3.7 | -15.1 | 15.2 | 7.8 | 4.6
COc1cc(OC)c(/C=C2\SC(=O)N(CC(=O)Nc3ccccc3F)C2=O)c(OC)c1 | . | . | . | . | . | 46.4*
COc1cc(C2C(C#N)=C(N)Oc3cc(O)ccc32)cc2c1OCO2 (stereo not given) | 41.0 | -1.4 | -18.5 | -4.6 | 11.1 | 41.5*
